Experimental data: ChEMBL document CHEMBL4020742, “Design and optimization of purine derivatives as in vivo active PDE10A inhibitors” (Bioorg Med Chem, 2017)

Each molecule was assayed against T1, cAMP and cAMP-inhibited cGMP 3',5'-cyclic phosphodiesterase 10A (Homo sapiens, UniProt Q9Y233) (assay: Inhibition of recombinant human N-terminal GST-tagged PDE10A1 (2 to 789 residues) expressed in baculovirus infected Sf9 cells at 5 uM using fluorescein-labeled cAMP as substrate preincubated for 15 mins followed by substrate addition measured after 30 mins by IMAP fluorescence polarization assay relative to control).
T1 sequence (Q9Y233 whole entry, the tested form may be a part): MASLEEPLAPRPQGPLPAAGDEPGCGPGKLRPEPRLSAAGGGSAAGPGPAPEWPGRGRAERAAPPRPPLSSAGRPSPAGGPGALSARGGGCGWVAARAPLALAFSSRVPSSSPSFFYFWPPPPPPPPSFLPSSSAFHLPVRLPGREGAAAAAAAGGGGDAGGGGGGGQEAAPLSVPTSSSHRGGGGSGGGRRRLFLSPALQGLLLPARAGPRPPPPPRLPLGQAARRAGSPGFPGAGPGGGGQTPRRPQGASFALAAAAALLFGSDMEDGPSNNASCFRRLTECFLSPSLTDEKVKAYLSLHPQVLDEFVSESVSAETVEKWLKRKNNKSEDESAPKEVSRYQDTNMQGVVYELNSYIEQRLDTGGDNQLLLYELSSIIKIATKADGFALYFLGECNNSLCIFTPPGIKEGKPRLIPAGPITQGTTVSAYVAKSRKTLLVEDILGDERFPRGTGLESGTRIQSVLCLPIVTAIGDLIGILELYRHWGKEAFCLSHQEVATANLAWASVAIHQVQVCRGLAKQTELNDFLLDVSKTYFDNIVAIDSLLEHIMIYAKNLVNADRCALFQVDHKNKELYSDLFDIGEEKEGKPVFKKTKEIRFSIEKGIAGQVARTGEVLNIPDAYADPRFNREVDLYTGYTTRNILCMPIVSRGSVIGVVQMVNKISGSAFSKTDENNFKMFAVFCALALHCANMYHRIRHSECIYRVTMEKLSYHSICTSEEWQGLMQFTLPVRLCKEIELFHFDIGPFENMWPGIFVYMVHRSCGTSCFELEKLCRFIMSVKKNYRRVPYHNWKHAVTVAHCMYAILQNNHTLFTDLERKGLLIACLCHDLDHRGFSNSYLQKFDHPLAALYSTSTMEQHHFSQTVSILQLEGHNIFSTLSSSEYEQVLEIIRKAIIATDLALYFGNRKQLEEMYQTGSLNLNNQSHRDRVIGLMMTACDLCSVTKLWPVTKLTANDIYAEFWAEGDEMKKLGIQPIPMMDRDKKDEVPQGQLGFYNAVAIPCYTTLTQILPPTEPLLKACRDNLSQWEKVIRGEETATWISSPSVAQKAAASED
Procedure, shortened: (§1)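 Recombinant PDE4A1A, PDE2A1 or PDE10A1 was incubated with compound (1% DMSO, duplicate) for 15 min at RT. Fluorescein-cAMP was then added for 30 min at RT, and the reaction was stopped with IMAP binding reagent (1 h, dark). FP was read at Ex485/Em535. Inhibition was set against no-enzyme and DMSO controls. IC50 came from a four-parameter logistic fit; values are the mean of at least two measurements.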

inhibition [%] | SMILES
20 | COc1cccc(CCn2cnc3c(N4CCOCC4)ncnc32)c1
90 | CCOC(=O)c1ccc(Cn2c(C)nc3c(N4CCOCC4)ncnc32)cc1
87 | Cc1nc2c(N3CCOCC3)ncnc2n1Cc1ccccc1Br
90 | Cc1noc(C)c1-c1ccc(CNc2c(C)nc3c(N4CCOCC4)nccn23)cc1
77 | Cc1nc2c(N3CCOCC3)nccn2c1NCc1ccc(Br)cc1
90 | Brc1ccc(Cn2cnc3c(N4CCOCC4)ncnc32)cc1
83 | COc1ccc(CCNc2c(C)nc3c(N4CCOCC4)nccn23)cc1OC
57 | Cc1ccc(-c2ccccc2CNc2c(C)nc3c(N4CCOCC4)nccn23)cc1
81 | COc1ccc(CCNc2c(C)nc3c(N4CCOCC4)nccn23)cc1Br
51 | Cc1nc2c(N3CCOCC3)nccn2c1NC(=O)Cc1ccccc1
50 | COc1ccc(CC(=O)Nc2c(C)nc3c(N4CCOCC4)nccn23)cc1OC
47 | Cc1nc2c(N3CCOCC3)nccn2c1NC(=O)Cc1c(Cl)cccc1Cl
11 | O=C(Cn1cnc2c(N3CCOCC3)ncnc21)c1ccccc1
61 | Cc1nc2c(N3CCOCC3)nccn2c1NCc1ccccc1-c1cncnc1
60 | COc1ccc(-c2ccccc2CNc2c(C)nc3c(N4CCOCC4)nccn23)cc1
93 | Cc1nc2c(N3CCOCC3)ncnc2n1Cc1ccc(Br)cc1
63 | Cc1nc2c(N3CCOCC3)nccn2c1NCc1ccccc1-c1ccc2ccccc2c1
39 | Cc1nc2c(N3CCOCC3)nccn2c1NCc1ccccc1-c1ccc(C(C)(C)C)cc1
87 | Cc1nc2c(N3CCOCC3)nccn2c1NCc1ccccc1-c1ccccc1Cl
82 | Cc1nc2c(N3CCOCC3)nccn2c1NCCc1ccc2c(c1)OCO2

inhibition [%] | SMILES
91 | Cc1nc2c(N3CCOCC3)nccn2c1NCc1ccc(-c2ccncc2)cc1
97 | CCc1nc2c(N3CCOCC3)ncnc2n1Cc1ccc(-c2ccccc2)cc1
70 | Cc1nc2c(N3CCOCC3)nccn2c1NCc1ccccc1-c1ccncc1
96 | Cc1nc2c(N3CCOCC3)ncnc2n1Cc1ccc(-c2ccncc2)cc1
88 | Cc1nc2c(N3CCOCC3)nccn2c1NCc1ccc(-c2cnn(C)c2)cc1
76 | Cc1nc2c(N3CCOCC3)nccn2c1NCc1ccccc1-c1cccnc1
75 | Cc1nc2c(N3CCOCC3)nccn2c1NCc1ccccc1-c1ccccc1
94 | COc1ccc(-c2ccc(Cn3c(C)nc4c(N5CCOCC5)ncnc43)cc2)cc1
24 | Cc1nc2c(N3CCOCC3)nccn2c1NC(=O)Cc1ccc2ccccc2c1
70 | Clc1cccc(Cl)c1Cn1cnc2c(N3CCOCC3)ncnc21
94 | c1ccc(-c2ccc(Cn3cnc4c(N5CCOCC5)ncnc43)cc2)cc1
91 | Cc1nc2c(N3CCOCC3)ncnc2n1Cc1ccc(-c2ccc(Cl)cc2)cc1
66 | c1ccc(Cn2cnc3c(N4CCOCC4)ncnc32)cc1
87 | COc1ccc(-c2ccc(CNc3c(C)nc4c(N5CCOCC5)nccn34)cc2)cc1
97 | Cc1nc2c(N3CCOCC3)ncnc2n1Cc1ccc(-c2cccnc2)cc1
93 | COc1ccc(CCNc2c(C)nc3c(N4CCOCC4)nccn23)c(-c2ccccc2)c1
98 | Cc1nc2c(N3CCOCC3)nccn2c1NCCc1c(Cl)cccc1Cl
68 | Cc1noc(C)c1-c1ccccc1CNc1c(C)nc2c(N3CCOCC3)nccn12
38 | Cc1nc2c(N3CCOCC3)nccn2c1NCc1ccc(-c2ccc(C(C)(C)C)cc2)cc1
93 | Cc1nc2c(N3CCOCC3)ncnc2n1Cc1ccc(-c2cccc(Cl)c2)cc1

inhibition [%] | SMILES
73 | Cc1nc2c(N3CCOCC3)nccn2c1NCc1ccccc1Br
74 | Cc1nc2c(N3CCOCC3)nccn2c1NCCc1ccccc1
85 | COc1cc(Cn2cnc3c(N4CCOCC4)ncnc32)cc(OC)c1
64 | Cc1nc2c(N3CCOCC3)nccn2c1NCc1ccccc1-c1cnn(C)c1
80 | COc1ccc(CCNc2c(C)nc3c(N4CCOCC4)nccn23)cc1-c1ccccc1
44 | Cc1nc2c(N3CCOCC3)nccn2c1NC(=O)Cc1ccc2c(c1)OCO2
77 | Cc1nc2c(N3CCOCC3)nccn2c1NCc1ccc(-c2ccccc2Cl)cc1
79 | Cc1nc2c(N3CCOCC3)nccn2c1NCc1ccc(-c2cncnc2)cc1
74 | Cc1ccc(-c2ccc(CNc3c(C)nc4c(N5CCOCC5)nccn34)cc2)cc1
13 | c1ccc(CCn2cnc3c(N4CCOCC4)ncnc32)cc1
92 | COc1ccc(CCNc2c(C)nc3c(N4CCOCC4)nccn23)c(Br)c1
78 | Cc1nc2c(N3CCOCC3)nccn2c1NCCc1ccc2ccccc2c1
55 | Cc1nc2c(N3CCOCC3)nccn2c1NCc1ccc(-c2ccccc2)cc1
96 | Cc1noc(C)c1-c1ccc(Cn2c(C)nc3c(N4CCOCC4)ncnc32)cc1
51 | COc1ccc(-c2ccccc2CNc2c(C)nc3c(N4CCOCC4)nccn23)cc1OC
100 | c1ccc2cc(Cn3cnc4c(N5CCOCC5)ncnc43)ccc2c1
96 | Cc1nc2c(N3CCOCC3)ncnc2n1Cc1ccc(C(=O)Nc2ccccc2)cc1
98 | Cc1nc2c(N3CCOCC3)ncnc2n1Cc1ccc(-c2cnc3[nH]ncc3c2)cc1
90 | Cc1nc2c(N3CCOCC3)nccn2c1NCc1ccc(-c2cccnc2)cc1
54 | Cc1nc2c(N3CCOCC3)nccn2c1NCc1ccc(-c2ccc3ccccc3c2)cc1

SMILES | inhibition [%]
Cc1nc2c(N3CCOCC3)ncnc2n1Cc1ccc(-c2ccccc2)cc1 | 99

The molecules below were run against T1, cAMP and cAMP-inhibited cGMP 3',5'-cyclic phosphodiesterase 10A (assay: Inhibition of recombinant human N-terminal GST-tagged PDE10A1 (2 to 789 residues) expressed in baculovirus infected Sf9 cells using fluorescein-labeled cAMP as substrate preincubated for 15 mins followed by substrate addition measured after 30 mins by IMAP fluorescence polarization assay).
Procedure, shortened: as §1

IC50 [nM] | SMILES
518 | Cc1noc(C)c1-c1ccc(CNc2c(C)nc3c(N4CCOCC4)nccn23)cc1
530 | Brc1ccc(Cn2cnc3c(N4CCOCC4)ncnc32)cc1
327 | Cc1nc2c(N3CCOCC3)ncnc2n1Cc1ccc(Br)cc1
391 | Cc1nc2c(N3CCOCC3)nccn2c1NCc1ccc(-c2ccncc2)cc1
168 | CCc1nc2c(N3CCOCC3)ncnc2n1Cc1ccc(-c2ccccc2)cc1
116 | Cc1nc2c(N3CCOCC3)ncnc2n1Cc1ccc(-c2ccncc2)cc1
62 | COc1ccc(-c2ccc(Cn3c(C)nc4c(N5CCOCC5)ncnc43)cc2)cc1
103 | c1ccc(-c2ccc(Cn3cnc4c(N5CCOCC5)ncnc43)cc2)cc1
168 | Cc1nc2c(N3CCOCC3)ncnc2n1Cc1ccc(-c2ccc(Cl)cc2)cc1
61 | Cc1nc2c(N3CCOCC3)ncnc2n1Cc1ccc(-c2cccnc2)cc1
336 | COc1ccc(CCNc2c(C)nc3c(N4CCOCC4)nccn23)c(-c2ccccc2)c1
447 | Cc1nc2c(N3CCOCC3)nccn2c1NCCc1c(Cl)cccc1Cl
258 | Cc1nc2c(N3CCOCC3)ncnc2n1Cc1ccc(-c2cccc(Cl)c2)cc1
243 | COc1ccc(CCNc2c(C)nc3c(N4CCOCC4)nccn23)c(Br)c1
119 | Cc1noc(C)c1-c1ccc(Cn2c(C)nc3c(N4CCOCC4)ncnc32)cc1
107 | c1ccc2cc(Cn3cnc4c(N5CCOCC5)ncnc43)ccc2c1
130 | Cc1nc2c(N3CCOCC3)ncnc2n1Cc1ccc(C(=O)Nc2ccccc2)cc1
60 | Cc1nc2c(N3CCOCC3)ncnc2n1Cc1ccc(-c2cnc3[nH]ncc3c2)cc1
529 | Cc1nc2c(N3CCOCC3)nccn2c1NCc1ccc(-c2cccnc2)cc1

SMILES | IC50 [nM]
Cc1nc2c(N3CCOCC3)ncnc2n1Cc1ccc(-c2ccccc2)cc1 | 113 to 118
